Screens deposited in PubChem BioAssay by several laboratories.
SR-BI HDL uptake: inhibitors of SR-BI mediated HDL lipid uptake, primary screen, ldlA[mSR-BI] cells, fluorescence, single point. Scavenger receptor class B member 1 (Mus musculus), Q61009. ldlA[mSR-BI] CHO cells, DiI-HDL uptake fluorescence, 3 h. inhibition, % at 12.5 µM. 320,000 tested, 0.96% active. AID 488896, 2010;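 active = mean replicate inhibition of at least 70% and a set share of replicates each scoring 70 or more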
SR-BI DiI-HDL act: activators of SR-BI mediated DiI-HDL uptake, primary screen, ldlA[mSR-BI] CHO cells, DiI fluorescence. 3 h; 100 = double the neutral-control signal. activation, % at 12.5 µM. AID 504775, 2011. 320,000 tested, 0.096% active;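 active = mean replicate activation of at least 60% and every replicate at or above 60%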
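Assay system: CHO ldlA[mSR-BI] cells, LDL receptor-null, SR-BI overexpressing; medium: Ham's F12 with 0.5% BSA, HEPES 25 mM, pH 7.4; also added: DiI-HDL 10 µg/mL; timing: 3 h uptake period with compound, 37 °C; signal: DiI fluorescence, bottom read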
ABCB6 inh 2: ABCB6 transporter inhibitors, primary screen, K562-ABCB6 cells, flow cytometry, MLPCN library; 360,000 tested, 0.19% active; K562-ABCB6 porphyrin accumulation, 1 h; stronger effect = lower value; fluorescence ratio to DMSO, % at 10 µM; AID 602162, 2011;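 active = fluorescence ratio to DMSO below 75%, the collection mean minus 3 SD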;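 also: signal is porphyrin accumulated inside mitochondria; lower ratio means ABCB6 inhibition with less porphyrin fluorescence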
GAA850 FXN act: FXN promoter activators, primary screen, cell-based, luciferase luminescence, HEK293 lucGAA850 | HEK293 lucGAA850 FXN promoter luciferase reporter, 24 h; percent of 10 µM SAHA response | activation, % at 6 µM | 360,000 tested, 0.56% active;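 active = activation above the average of all compounds screened plus 3 SD, cutoff fixed separately per campaign, cut at about 7.5% in these data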
AHR activator: AHR activators, primary screen, cell-based, luminescence, luciferase reporter, human; AID 2796, 2010; Aryl hydrocarbon receptor (Homo sapiens), P35869; 320,000 tested, 2.5% active; activation, % at 5 µM; AHR-responsive luciferase reporter cells; in the data active = activation above about 47%
Target sequence (P35869 whole entry, looked up): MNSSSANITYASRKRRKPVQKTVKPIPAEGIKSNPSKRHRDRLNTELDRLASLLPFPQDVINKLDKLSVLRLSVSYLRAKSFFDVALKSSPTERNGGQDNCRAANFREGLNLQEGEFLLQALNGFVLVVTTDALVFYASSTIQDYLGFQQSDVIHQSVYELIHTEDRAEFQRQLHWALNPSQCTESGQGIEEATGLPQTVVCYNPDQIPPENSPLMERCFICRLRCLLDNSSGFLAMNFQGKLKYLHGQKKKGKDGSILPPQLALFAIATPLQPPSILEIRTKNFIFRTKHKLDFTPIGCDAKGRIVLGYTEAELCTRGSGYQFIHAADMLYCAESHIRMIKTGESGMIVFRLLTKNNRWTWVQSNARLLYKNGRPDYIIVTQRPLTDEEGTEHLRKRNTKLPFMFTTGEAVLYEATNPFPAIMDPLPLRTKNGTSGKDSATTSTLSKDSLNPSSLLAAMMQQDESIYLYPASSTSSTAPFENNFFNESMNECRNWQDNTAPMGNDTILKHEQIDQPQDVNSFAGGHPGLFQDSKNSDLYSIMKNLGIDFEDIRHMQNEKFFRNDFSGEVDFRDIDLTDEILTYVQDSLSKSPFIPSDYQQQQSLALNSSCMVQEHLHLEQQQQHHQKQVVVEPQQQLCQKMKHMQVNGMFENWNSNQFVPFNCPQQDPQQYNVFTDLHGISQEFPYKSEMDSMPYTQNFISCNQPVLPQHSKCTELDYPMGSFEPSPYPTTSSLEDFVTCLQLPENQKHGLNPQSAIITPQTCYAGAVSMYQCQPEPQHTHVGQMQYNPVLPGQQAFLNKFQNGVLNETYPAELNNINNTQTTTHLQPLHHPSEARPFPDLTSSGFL
HIF act: HIF pathway transcriptional activators, primary screen, cell-based, U2OS HRE-luciferase, luminescence. 300,000 tested, 0.32% active. activation, % at 7.5 µM (by protocol). U2OS HRE-luciferase reporter; normalized: DMSO 0%, desferrioxamine 100%;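 active = mean activation of at least 10% of the iron chelator positive control signal, with at least half of replicates also reaching 10%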
Hits are given with their value; n = inactive; u = inconclusive; x = not tested or not shown. An excerpt weighted towards active compounds, which were near 3.9% of everything screened.

SMILES	SR-BI HDL uptake	SR-BI DiI-HDL act	ABCB6 inh 2	GAA850 FXN act	AHR activator	HIF act
Cc1cccc(OCC(O)CNC(=O)c2ccccc2C(=O)O)c1 (configuration not stated)	n	n	n	n	n	n
O=C(N/N=C/c1cccc([N+](=O)[O-])c1)c1cc(-c2ccccc2)nc2ccccc12	80	n	n	n	n	n
CC(C)C(=O)NCCSc1c[nH]c2ccccc12	n	n	n	n	n	n
Cc1cc(C)nc(/N=C(\N)Nc2cccc([N+](=O)[O-])c2)n1	n	n	n	n	51.9	n
C/C(=N\NC(=O)CNc1cccc(C)c1)c1ccc(Br)s1	n	n	n	n	71	n
CCOC(=O)c1c(C)[nH]c(C(=O)N/N=C\c2ccccc2O)c1C	85	n	n	n	n	57
O=c1c2ccccc2nc2c3ccccc3c(NCCN3CCOCC3)nn12	x	x	x	x	n	26
CC(=O)Nc1cccc(-c2csc(Nc3cc(C)ccn3)n2)c1	n	n	n	n	109	x
Nc1ccc(C(=O)N/N=C\c2cc(N=Nc3cccc4ccccc34)ccc2O)cc1	122	n	n	n	n	14
CCN(CC)C(=O)COc1ccc2oc(C)c(C(=O)OC)c2c1	n	n	n	n	n	x
CC(=O)Nc1ccc(NC(=O)c2ccccc2C)cc1	n	n	n	n	n	n
CNC(=O)c1sc(-c2ccccn2)nc1C	x	x	n	n	n	n
Cc1nc2ccccc2n1S(=O)(=O)c1ccc(Br)cc1	n	65	n	n	n	n
CCN(CC)CCNC1=NCCn2c1cc1cc(OC)ccc12	n	n	n	n	58	n
N#CC1=C(N)SC(N)=C(C#N)C1Cc1ccccc1	n	n	n	n	n	n
CSc1ccc(/C=N/Nc2ccc(Cl)c(C(=O)O)c2)cc1	n	n	n	n	n	174.2
CCC1(C)OC(=O)N2CCc3c(C)[nH]c4c(C)ccc(c34)C21C (configuration not stated)	n	n	n	n	61.6	n
COc1ccc([N+](=O)[O-])cc1NC(=O)Nc1cccc(Cl)c1	82.7	n	n	n	n	n
Cc1cc(O)c(C2=Nc3ccccc3SC(c3ccc(Cl)cc3)C2)c(=O)o1 (configuration not stated)	n	n	n	n	n	n
O=C(N/N=C/c1cn[nH]c1-c1ccccc1)c1ccco1	n	n	n	n	65.4	n
NC(=O)c1cc([N+](=O)[O-])c(Cl)cc1NCc1ccccn1	n	n	n	n	67	x
O=C(Nc1cccc(S(=O)(=O)N2CCCCCC2)c1)c1ccc2ccccc2n1	n	n	n	n	n	n
Cc1ccc2nc(-c3ccc4c(c3)OCCO4)cn2c1	n	n	n	n	n	n
C=CCc1ccccc1OCCSc1nc2ccc([N+](=O)[O-])cc2s1	n	n	n	n	55.6	n
Cc1cc(-c2ccccc2)nc(N/N=C/c2ccccc2)n1	72	n	n	n	n	n
SMILES	SR-BI HDL uptake	SR-BI DiI-HDL act	ABCB6 inh 2	GAA850 FXN act	AHR activator	HIF act
COc1ccc(-c2cc3cc(-c4cc(OC)c(OC)c(OC)c4)ccc3o2)cc1	n	n	n	n	n	x
Cc1ccccc1OCC(O)Cn1c(NCc2ccco2)nc2c1c(=O)[nH]c(=O)n2C (configuration not stated)	n	n	n	n	n	n
CCCCC(=NCCc1c(C)[nH]c2ccc(OC)cc12)C1=C(O)CC(c2ccccc2)CC1=O (configuration not stated)	n	u	n	n	n	n
Cc1ccccc1NC(=O)c1sc(NC(=O)C2CC2)nc1C	x	x	n	n	n	n
CCN(CC)C(=O)C1CCCN(c2ccc([N+](=O)[O-])cc2/C=N/NC(=O)c2cccc([N+](=O)[O-])c2)C1 (configuration not stated)	90	n	n	n	n	n
COc1ccc(C2CC(c3ccccc3)=NN2C(=O)c2cccs2)cc1 (configuration not stated)	n	n	n	n	n	n
COc1ccc(C(=O)N/N=C/c2cc3ccccc3[nH]c2=S)cc1	n	n	n	n	57.1	n
COc1ccccc1-c1nc(=S)c(C(C)=O)c(C)[nH]1	x	x	n	n	54	n
CCOc1ccccc1-c1nc(-c2cccc(Br)c2)no1	n	n	n	n	64.0	n
CCOc1ccccc1NC(=O)NCc1cccnc1	n	n	n	n	84	n
O=C1c2ccccc2[C@@H]2CC(O)C(O)CCN12 (some centres not stated)	n	n	n	n	x	x
CC1CCC(C(C)C)C(=O)/C1=C/c1ccc(N)cc1 (configuration not stated)	x	x	n	n	n	n
O=C(Nc1nccs1)c1ccccc1Br	x	x	n	n	n	n
Cc1cccc(/C(N)=N/OC(=O)c2cccc3ccccc23)c1	n	n	n	n	73	n
Cn1cc(C(=O)C(=O)N2CCc3ccccc32)c2ccccc21	n	n	n	n	62.9	n
CC(=O)Nc1ccc(Nc2nc(-c3sc(NC(C)=O)nc3C)cs2)cc1	n	n	n	n	n	n
CCOC(=O)c1sc(NCc2ccco2)c(-c2nc3ccccc3s2)c1N	88	n	n	n	62	n
CSC(=NC#N)N1CCN(c2ccccn2)CC1	n	n	n	n	n	n
COc1ccc(NC(=O)CSc2nnnn2-c2ccccc2OC)c(OC)c1	n	n	n	n	n	n
COc1cc(/C=C(\C(=O)O)c2ccc(S(=O)(=O)N3CCCC3)s2)ccc1OCCC(C)C	n	n	n	n	x	x
CC(C)c1ccc(Nc2ncccc2C(=O)O)cc1	n	n	n	n	n	n
c1ccc(Nc2nc3ccccc3n3nnnc23)cc1	n	n	n	n	n	n
O=C(NCCc1c[nH]c2ccccc12)c1cc(Cl)c2c(c1)OCO2	x	x	n	n	48	n
CC1=[N+](CC(=O)c2ccccc2)CCn2cccc21	n	n	n	n	47	n
Cc1ccc(C(=O)ONC(=O)c2ccc(Cl)cc2)cc1[N+](=O)[O-]	n	n	n	n	55	n
CCn1c2ccccc2c2cc(NS(=O)(=O)c3ccccc3C)ccc21	n	n	n	n	73	n
COc1cc2nc(=S)n3[nH]c(COc4ccccc4C)nc3c2cc1OC	n	n	n	n	n	n
